17 compounds from ChEMBL document CHEMBL5532703, “A new class of 7-deazaguanine agents targeting autoimmune diseases: dramatic reduction of synovial fibroblast IL-6 production from human rheumatoid arthritis patients and improved performance against murine experimental autoimmune encephalomyelitis” (RSC Med Chem, 2024) can be followed below.

The subject of assay [1] is Synovial fibroblasts. Description: Anti-inflammatory activity in human Synovial fibroblasts derived from rheumatoid arthritis patient assessed as reduction in TNF-alpha induced IL-6 production at 200 uM measured after 72 hrs by ELISA. It is filed as functional, cell-based. Summed up:
(§1)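 Synovial fibroblasts came from collagenase-digested (1 mg/mL, 4 h, 37 °C) RA patient biopsies, grown in RPMI-1640 with 10% FCS and used at passages 3–8. Cultures were stimulated with TNFα (10 ng/mL) while exposed to compound, with medium and compound renewed at 24 h. Supernatants were collected at 72 h for IL-6 ELISA, relative to a 4% DMSO/PBS vehicle control.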
(In general: An ELISA detects its analyte on a solid surface through an enzyme-linked reagent.)

The subject of assay [2] is Mus musculus. The assay is described as follows: Anti-inflammatory activity in complete Freund's adjuvant/MOG (35 to 55 residues)/pertussis toxin-induced experimental autoimmune encephalomyelitis C57BL/6 mouse model assessed as decrease in disease progression at 16 mg/kg,ip administration observed after 1 day. The format is functional, organism-based. Summed up: (§2)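 Female C57BL/6 mice, 10–12 weeks old and about 20 g, with EAE induced by s.c. CFA/MOG plus i.p. pertussis toxin on days 0 and 2. Mice entered the study at clinical score 1.5–2, which was day 0, and were randomised. Each received 200 µL i.p. daily for 7 days of 4 mM compound (equimolar dosing) in 4% DMSO/PBS, made fresh. Vehicle controls were used, n = 4–5, with clinical scores recorded daily post treatment.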

The subject of assay [3] is Mus musculus. Description: Anti-inflammatory activity in complete Freund's adjuvant/MOG (35 to 55 residues)/pertussis toxin-induced experimental autoimmune encephalomyelitis C57BL/6 mouse model assessed as decrease in disease progression at ip administration observed after 4 days. The following applies: time 4.0 day. The format is functional, organism-based. In a few lines:
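EAE in female C57BL/6 mice, induced with CFA/MOG s.c. and pertussis toxin i.p. Mice were enrolled at clinical score 1.5–2 and randomised, then dosed i.p. daily with compound diluted to 4 mM in 4% DMSO/PBS, 200 µL per mouse. This was a 4-day study, n = 5, with 4% DMSO/PBS vehicle controls. Clinical score was tracked daily after treatment started.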

The subject of assay [4] is Mus musculus. Description: Anti-inflammatory activity in complete Freund's adjuvant/MOG (35 to 55 residues)/pertussis toxin-induced experimental autoimmune encephalomyelitis C57BL/6 mouse model assessed as decrease in disease progression at 9 mg/kg,ip administration observed after 3 days. The format is functional, organism-based. The following applies: time 3.0 day. Summed up: as §2

The test system of assay [5] is Mus musculus. Description: Anti-inflammatory activity in complete Freund's adjuvant/MOG (35 to 55 residues)/pertussis toxin-induced experimental autoimmune encephalomyelitis C57BL/6 mouse model assessed as decrease in disease progression at 9 mg/kg,ip administration observed after 7 days. The format is functional, organism-based. The following applies: time 7.0 day. In a few lines:
as §2

Assay [6] has as its system Mus musculus. Description: Anti-inflammatory activity in complete Freund's adjuvant/MOG (35 to 55 residues)/pertussis toxin-induced experimental autoimmune encephalomyelitis C57BL/6 mouse model assessed as decrease in disease progression at 16 mg/kg,ip administration observed after 2 days. The format is functional, organism-based. Particulars: time 2.0 day. Summed up:
as §2

Assay [7] has as its system Synovial fibroblasts. The assay is described as follows: Anti-inflammatory activity in human Synovial fibroblasts derived from rheumatoid arthritis patient assessed as reduction in TNF-alpha induced IL-6 production measured after 72 hrs by ELISA. The format is functional, cell-based. Summed up: as §1
Assay [8] deals with Mus musculus. Description: Anti-inflammatory activity in complete Freund's adjuvant/MOG (35 to 55 residues)/pertussis toxin-induced experimental autoimmune encephalomyelitis C57BL/6 mouse model assessed as decrease in disease progression at 15 mg/kg,ip administration observed after 1 day. The format is functional, organism-based. Summed up:
as §2

Assay [9] concerns Mus musculus. The assay is described as follows: Anti-inflammatory activity in complete Freund's adjuvant/MOG (35 to 55 residues)/pertussis toxin-induced experimental autoimmune encephalomyelitis C57BL/6 mouse model assessed as decrease in disease progression at 15 mg/kg,ip administration observed after 7 days. Particulars: time 7.0 day. It is filed as functional, organism-based. Summed up:
as §2

In assay [10] the test system is Mus musculus. The assay is described as follows: Anti-inflammatory activity in complete Freund's adjuvant/MOG (35 to 55 residues)/pertussis toxin-induced experimental autoimmune encephalomyelitis C57BL/6 mouse model assessed as decrease in disease progression at 15 mg/kg,ip administration observed after 3 days. The following applies: time 3.0 day. The format is functional, organism-based. In a few lines: as §2

Each structure is given as a SMILES string. Activity calls are given as the source filed them. The rule behind the calls is not given here.

Turning to `Nc1nc2[nH]cc(CNCCC(c3ccccc3)c3ccccc3)c2c(=O)[nH]1`, the outcome in the assay on Synovial fibroblasts [1] was Active.

With `Nc1nc2[nH]cc(CNCCC(=O)c3ccccc3)c2c(=O)[nH]1`, the result in the assay on Synovial fibroblasts [1] and with Mus musculus [2] was Active.

For the compound `Nc1nc2[nH]cc(CNCCNc3ccccc3)c2c(=O)[nH]1`, the outcome with Synovial fibroblasts [1] was Active.

On to `Nc1nc2[nH]cc(CNOCCc3ccccc3)c2c(=O)[nH]1`, for which the outcome in the assay on Synovial fibroblasts [1] and in the assay with Mus musculus [3] was Active.

Consider `C[C@H](CCNCc1c[nH]c2nc(N)[nH]c(=O)c12)c1ccccc1`, for which the outcome with Synovial fibroblasts [1] was inactive.

Regarding `CO/N=C/c1c[nH]c2nc(N)[nH]c(=O)c12`, the outcome with Synovial fibroblasts [1] and in the assay on Mus musculus [4] was Active. Besides, the outcome with Mus musculus [5] was inactive.

`Nc1nc2[nH]cc(CNCCC3(c4ccccc4)CC3)c2c(=O)[nH]1`: in the assay with Synovial fibroblasts [1], the outcome was Active.

`CC(C)(CCNCc1c[nH]c2nc(N)[nH]c(=O)c12)c1ccccc1`: the outcome in the assay on Synovial fibroblasts [1] and with Mus musculus [6] was Active.

With `Nc1nc2[nH]cc(/C=N/O)c2c(=O)[nH]1`, the result in the assay with Synovial fibroblasts [1] and in the assay on Mus musculus [5] was Active.

As for `Nc1nc2[nH]cc(CNCC[C@H](O)c3ccccc3)c2c(=O)[nH]1`, in the assay on Synovial fibroblasts [1], the outcome was Active.

Consider `Nc1nc2[nH]cc(CNCCCc3ccccc3)c2c(=O)[nH]1`, for which the Activity entry in the assay with Synovial fibroblasts [7] is “Dose-Dependent Effect”. The result in the assay on Mus musculus [8], in the assay with Mus musculus [9] and in the assay on Mus musculus [10] was Active.

With `CC(CCNCc1c[nH]c2nc(N)[nH]c(=O)c12)c1ccccc1` (stereo unspecified), the result with Synovial fibroblasts [1] was Active.

As to `Nc1nc2[nH]cc(/C=N/OCc3ccccc3)c2c(=O)[nH]1`, the outcome with Synovial fibroblasts [1] was Active.

Turning to `Nc1nc2[nH]cc(CNCC[C@@H](O)c3ccccc3)c2c(=O)[nH]1`, the outcome in the assay on Synovial fibroblasts [1] was Active.

In the case of `Nc1nc2[nH]cc(CNCCC3(c4ccccc4)SCCS3)c2c(=O)[nH]1`, the result in the assay on Synovial fibroblasts [1] was inactive.

Turning to `CCC(CC)(CCNCc1c[nH]c2nc(N)[nH]c(=O)c12)c1ccccc1`, the outcome in the assay with Synovial fibroblasts [1] was Active.

On to `Nc1nc2[nH]cc(CNCCCc3ccsc3)c2c(=O)[nH]1`, for which, in the assay with Synovial fibroblasts [1], the result was Active.
